Test results as given in ChEMBL document CHEMBL1821649, “Synthesis, characterization of some benzazoles bearing pyridine moiety: search for novel anticancer agents” (2011).

How the values were obtained:
Type in all cases: functional
TK-10 = test: Antitumor activity against human TK10 cells after 48 hrs by SRB assay; conditions: TK-10, 48 h
Method in brief: (§1)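 NCI-60 human cancer cell line panel run under the NCI Drug Evaluation Branch protocol. Compounds were first screened at a single dose. Those meeting preset inhibition thresholds were retested at five 10-fold dilutions. Output was percent growth of treated cells, given as % growth inhibition. GI50, TGI and LC50 values were derived from the five-dose data.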

HT-29 = test: Antitumor activity against human HT-29 cells after 48 hrs by SRB assay; conditions: HT-29, 48 h
Method in brief: (§2)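 NCI-60 human tumour cell panel run under the National Cancer Institute Drug Evaluation Branch protocol. Compounds passing a single-dose prescreen were retested on all lines at five 10-fold dilutions. Growth was expressed as percent growth of treated cells. Response parameters were GI50 (molar concentration giving 50% growth inhibition), TGI (total growth inhibition) and LC50 (median lethal concentration).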

MOLT-4 = test: Antitumor activity against human MOLT4 cells after 48 hrs by SRB assay; conditions: MOLT-4, 48 h; method in brief: as §2
MDA-MB-435 = test: Antitumor activity against human MDA-MB-435 cells after 48 hrs by SRB assay; conditions: MDA-MB-435, 48 h; method in brief: as §2
OVCAR-5 = test: Antitumor activity against human OVCAR5 cells after 48 hrs by SRB assay; conditions: OVCAR-5, 48 h; method in brief: as §2
SNB-19 = test: Antitumor activity against human SNB19 cells after 48 hrs by SRB assay; conditions: SNB-19, 48 h; method in brief: as §2
HCT-15 = test: Antitumor activity against human HCT15 cells after 48 hrs by SRB assay; conditions: HCT-15, 48 h; method in brief: as §2
NCI-H460 = test: Antitumor activity against human NCI-H460 cells after 48 hrs by SRB assay; conditions: NCI-H460, 48 h; method in brief: as §2
ACHN = test: Antitumor activity against human ACHN cells after 48 hrs by SRB assay; method in brief: as §2
HCT-116 = test: Antitumor activity against human HCT116 cells after 48 hrs by SRB assay; conditions: HCT-116, 48 h; method in brief: as §2
U-251 = test: Antitumor activity against human U251 cells after 48 hrs by SRB assay; conditions: U-251, 48 h; method in brief: as §1
RPMI-8226 = test: Antitumor activity against human RPMI8226 cells after 48 hrs by SRB assay; conditions: RPMI-8226, 48 h; method in brief: as §2
SNB-75 = test: Antitumor activity against human SNB75 cells after 48 hrs by SRB assay; conditions: SNB-75, 48 h; method in brief: as §2
SK-MEL-2 = test: Antitumor activity against human SK-MEL-2 cells after 48 hrs by SRB assay; conditions: SK-MEL-2, 48 h; method in brief: as §2
CCRF-CEM = test: Antitumor activity against human CCRF-CEM cells after 48 hrs by SRB assay; method in brief: as §2
MDA-MB-468 = test: Antitumor activity against human MDA-MB-468 cells after 48 hrs by SRB assay; conditions: MDA-MB-468, 48 h; method in brief: as §2
SN12C = test: Antitumor activity against human SN12C cells after 48 hrs by SRB assay; method in brief: as §2
NCI/ADR-RES = test: Antitumor activity against human NCI/ADR-RES cells after 48 hrs by SRB assay; method in brief: as §2
A549 = test: Antitumor activity against human A549 cells after 48 hrs by SRB assay; conditions: A549, 48 h; method in brief: as §2
SK-MEL-5 = test: Antitumor activity against human SK-MEL-5 cells after 48 hrs by SRB assay; conditions: SK-MEL-5, 48 h; method in brief: as §2
LOX IMVI = test: Antitumor activity against human LOXIMVI cells after 48 hrs by SRB assay; method in brief: as §2
CAKI-1 = test: Antitumor activity against human Caki1 cells after 48 hrs by SRB assay; conditions: CAKI-1, 48 h; method in brief: as §2
COLO 205 = test: Antitumor activity against human COLO205 cells after 48 hrs by SRB assay; conditions: COLO 205, 48 h; method in brief: as §2
K562 = test: Antitumor activity against human K562 cells after 48 hrs by SRB assay; conditions: K562, 48 h; method in brief: as §2
NCI-H522 = test: Antitumor activity against human NCI-H522 cells after 48 hrs by SRB assay; conditions: NCI-H522, 48 h; method in brief: as §2
SW-620 = test: Antitumor activity against human SW620 cells after 48 hrs by SRB assay; conditions: SW-620, 48 h; method in brief: as §1
UACC-257 = test: Antitumor activity against human UACC257 cells after 48 hrs by SRB assay; conditions: UACC-257, 48 h; method in brief: as §1
NCI-H322M = test: Antitumor activity against human NCI-H322M cells after 48 hrs by SRB assay; method in brief: as §2
T47D = test: Antitumor activity against human T47D cells after 48 hrs by SRB assay; method in brief: as §1
Malme-3M = test: Antitumor activity against human MALME-3M cells after 48 hrs by SRB assay; method in brief: as §2
EKVX = test: Antitumor activity against human EKVX cells after 48 hrs by SRB assay; method in brief: as §2
[1] = read-out: LC50 (the source's name)

## Cc1cc2nc(-c3c(N)ncc(C#N)c3-c3ccc(Cl)cc3)[nH]c2cc1C
TK-10
  GI50: 4.67 µM
  TGI: 21.3 µM
TK-10; [1]
  CC50: 69.5 µM
HT-29
  GI50: 6.06 µM
  TGI: > 100 µM
HT-29; [1]
  CC50: > 100 µM
MOLT-4
  GI50: 100 µM
  LC50: > 100 µM
  TGI: > 100 µM
MDA-MB-435
  GI50: 2.62 µM
  LC50 (median lethal concentration): > 100 µM
  TGI: > 100 µM
OVCAR-5
  GI50: 14.7 µM
  TGI: > 100 µM
OVCAR-5; [1]
  CC50: > 100 µM
SNB-19
  GI50: 19.5 µM
  LC50 (median lethal concentration): > 100 µM
  TGI: 75.6 µM
HCT-15
  GI50: 30.6 µM
  TGI: > 100 µM
HCT-15; [1]
  CC50: > 100 µM
NCI-H460
  GI50: 3.04 µM
  LC50 (median lethal concentration): > 100 µM
  TGI: > 100 µM
ACHN
  GI50: 11.1 µM
  TGI: > 100 µM
ACHN; [1]
  CC50: > 100 µM
HCT-116
  GI50: 3.47 µM
  TGI: 19.7 µM
HCT-116; [1]
  CC50: 66.3 µM
U-251
  GI50: 5.48 µM
  TGI: 21.4 µM
U-251; [1]
  CC50: 66.2 µM
RPMI-8226
  GI50: 5.55 µM
  TGI: > 100 µM
RPMI-8226; [1]
  CC50: > 100 µM
SNB-75
  GI50: 12.9 µM
  LC50: 81.3 µM
  TGI: 32.4 µM
SK-MEL-2
  GI50: 20.4 µM
  LC50 (median lethal concentration): > 100 µM
  TGI: > 100 µM
CCRF-CEM
  GI50: 24.6 µM
  LC50: > 100 µM
  TGI: > 100 µM
MDA-MB-468
  GI50: 12.4 µM
  TGI: 51.5 µM
MDA-MB-468; [1]
  CC50: > 100 µM
SN12C
  GI50: 31 µM
  TGI: > 100 µM
SN12C; [1]
  CC50: > 100 µM
NCI/ADR-RES
  GI50: 15.7 µM
  TGI: > 100 µM
NCI/ADR-RES; [1]
  CC50: > 100 µM
A549
  GI50: 4.17 µM
  TGI: 24.9 µM
A549; [1]
  CC50: > 100 µM
SK-MEL-5
  GI50: 10 µM
  LC50: > 100 µM
  TGI: 33.4 µM
LOX IMVI
  GI50: 5.83 µM
  TGI: 26 µM
LOX IMVI; [1]
  CC50: 80.7 µM
CAKI-1
  GI50: 12.1 µM
  TGI: > 100 µM
CAKI-1; [1]
  CC50: > 100 µM
COLO 205
  GI50: 6.24 µM
  LC50: > 100 µM
  TGI: 83.4 µM
K562
  GI50: 31.5 µM
  LC50: > 100 µM
  TGI: > 100 µM
NCI-H522
  GI50: 4.07 µM
  LC50: 96.5 µM
  TGI: 27.9 µM
SW-620
  GI50: 32.4 µM
  TGI: > 100 µM
SW-620; [1]
  CC50: > 100 µM
UACC-257
  GI50: 11.4 µM
  LC50: > 100 µM
  TGI: 82.6 µM
NCI-H322M
  GI50: 27.7 µM
  TGI: > 100 µM
NCI-H322M; [1]
  CC50: > 100 µM
T47D
  GI50: 4.63 µM
  TGI: > 100 µM
T47D; [1]
  CC50: > 100 µM
Malme-3M
  GI50: 14.5 µM
  LC50: > 100 µM
  TGI: 78.8 µM
EKVX
  GI50: 14.4 µM
  TGI: 76.7 µM
EKVX; [1]
  CC50: > 100 µM
